Results published in ChEMBL document CHEMBL4138315, “Synthesis and Evaluation of a Novel Bivalent Selective Antagonist for the Mu-Delta Opioid Receptor Heterodimer that Reduces Morphine Withdrawal in Mice” (J Med Chem, 2018).
Calls of active or inactive are those of the source. The rule behind the calls is not given here. Where a SMILES comes first, the peptide text is derived from it. [ ]: non-standard residue; d: D form. ξ: configuration not given here. d2Nal = N[C@H](Cc1ccc2ccccc2c1)C(=O)O; ξTic = O=C(O)C1Cc2ccccc2CN1

Assays:
[1] = target: T1, Delta-type opioid receptor (Homo sapiens, UniProt P41143); test: Antagonist activity at human DOR expressed in CHO cell membranes assessed as inhibition of CYM51010-induced [35S]-GTPgammaS binding preincubated for 5 mins followed by CYM51010 and [35S]-GTPgammaS addition measured after 80 mins; type: functional
In short: (§1)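 Membranes from CHO cells stably expressing human opioid receptor (N-terminal tagged) were preincubated 5 min with antagonist concentration curves, then given 1 µM CYM51010 and 0.1 nM 35S-GTPγS; 30°C, 80 min, GF/B filtration, scintillation counting. Normalized to CYM51010 alone (100%) and vehicle (0%). Fits: 1-site for MOR/DOR (IC50), 2-site for MDOR (IC50HIGH). N = 3-4, duplicate, mean ± SEM.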

Mu-type opioid receptor [2] = target: T2, Mu-type opioid receptor (Homo sapiens, UniProt P35372); test: Displacement of [3H]-diprenorphine from human MOR expressed in CHO cell membranes after 80 mins by scintillation counting analysis
In short: (§2)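 Competition binding on MOR-, DOR- or MDOR-CHO membranes used a fixed 3H-diprenorphine level against competitor concentration curves; 30°C, 80 min, GF/B filtration, scintillation counting. Nonspecific binding defined with 500 nM each DMT-Tic-Ala-OH and CTAP. Ki was derived from IC50 and the 3H-diprenorphine KD in each line; MDOR data fitted with a 2-site model. N = 3-4, mean ± SEM.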

[3] = target: T1, Delta-type opioid receptor; test: Displacement of [3H]-diprenorphine from human DOR expressed in CHO cell membranes after 80 mins by scintillation counting analysis; in short: as §2
Mu-type opioid receptor [4] = target: T2, Mu-type opioid receptor; test: Antagonist activity at human MOR expressed in CHO cell membranes assessed as inhibition of CYM51010-induced [35S]-GTPgammaS binding preincubated for 5 mins followed by CYM51010 and [35S]-GTPgammaS addition measured after 80 mins; type: functional; in short: as §1
Homo sapiens [5] = species: Homo sapiens; test: Selectivity ratio of IC50H for human mu-delta opioid receptor heterodimer expressed in CHO cell membranes to IC50 for human DOR expressed in CHO cell membranes; type: cell-based
[6] = target: T3, Opioid receptors; mu & delta (Homo sapiens, UniProt P41143+P35372); test: Antagonist activity at human mu-delta opioid receptor heterodimer expressed in CHO cell membranes assessed as inhibition of CYM51010-induced [35S]-GTPgammaS binding at high site fraction preincubated for 5 mins followed by CYM51010 and [35S]-GTPgammaS addition measured after 80 mins relative to control; type: functional
In short: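 35S-GTPγS coupling in MDOR-CHO membranes: 5 min antagonist pre-incubation, then 1 µM CYM51010 plus 0.1 nM 35S-GTPγS, 30°C for 80 min, filtration and scintillation read. A 3-variable 2-site antagonist fit gave FHIGH, the fraction of the high-potency site. N = 3-4 independent experiments.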

[7] = target: T3, Opioid receptors; mu & delta; test: Displacement of [3H]-diprenorphine from human mu-delta opioid receptor expressed in CHO cell membranes after 80 mins by scintillation counting analysis; in short: as §2
[8] = target: T3, Opioid receptors; mu & delta; test: Displacement of [3H]-diprenorphine from human mu-delta opioid receptor heterodimer expressed in CHO cell membranes at high site fraction after 80 mins by scintillation counting analysis relative to control
[9] = target: T3, Opioid receptors; mu & delta; test: Antagonist activity at human mu-delta opioid receptor heterodimer expressed in CHO cell membranes assessed as inhibition of CYM51010-induced [35S]-GTPgammaS binding at high site fraction preincubated for 5 mins followed by CYM51010 and [35S]-GTPgammaS addition measured after 80 mins; type: functional; in short: as §1
Homo sapiens [10] = species: Homo sapiens; test: Selectivity ratio of KiH for human mu-delta opioid receptor heterodimer expressed in CHO cell membranes to Ki for human DOR expressed in CHO cell membranes; type: cell-based
[11] = target: T3, Opioid receptors; mu & delta; test: Antagonist activity at human mu-delta opioid receptor heterodimer expressed in CHO cell membranes assessed as inhibition of CYM51010-induced [35S]-GTPgammaS binding at high site fraction at 100 uM preincubated for 5 mins followed by CYM51010 and [35S]-GTPgammaS addition measured after 80 mins relative to control; type: functional
[12] = target: Kappa-type opioid receptor (Homo sapiens) (UniProt P41145); test: Antagonist activity at human KOR expressed in CHO cell membranes assessed as inhibition of U50488-induced [35S]-GTPgammaS binding preincubated for 5 mins followed by U50488 and [35S]-GTPgammaS addition measured after 80 mins; type: functional
In short: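 KOR-CHO membranes (human receptor, N-terminal tag), antagonist concentration curve preincubated 5 min, then 1 µM U50,488 plus 0.1 nM 35S-GTPγS added. Incubated 30°C, 80 min; filtration and scintillation counting. Vehicle 0.1% DMSO in assay buffer with 0.1% BSA. Normalized to agonist alone (100%) and vehicle (0%). One-site curve fit; N = 3 independent experiments in duplicate.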

[13] = target: T3, Opioid receptors; mu & delta; test: Antagonist activity at human mu-delta opioid receptor heterodimer expressed in CHO cell membranes assessed as inhibition of DAMGO-induced [35S]-GTPgammaS binding preincubated for 5 mins followed by DAMGO and [35S]-GTPgammaS addition measured after 80 mins; type: functional
In short: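 MDOR-CHO membranes were preincubated 5 min with antagonist concentration curve, then 1 µM DAMGO and 0.1 nM 35S-GTPγS were added. Incubated 30°C, 80 min; filter harvest, scintillation counting. Normalized to agonist alone and vehicle. N = 3 independent experiments in duplicate.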

Mus musculus = species: Mus musculus; test: Antinociceptive activity in CD1 mouse assessed as reduction in CYM51010-induced nociception at 10 nmol pretreated for 5 mins followed by CYM51010 injection measured up to 2 hrs by tail flick assay; type: functional, organism-based

T1 sequence (P41143 whole entry): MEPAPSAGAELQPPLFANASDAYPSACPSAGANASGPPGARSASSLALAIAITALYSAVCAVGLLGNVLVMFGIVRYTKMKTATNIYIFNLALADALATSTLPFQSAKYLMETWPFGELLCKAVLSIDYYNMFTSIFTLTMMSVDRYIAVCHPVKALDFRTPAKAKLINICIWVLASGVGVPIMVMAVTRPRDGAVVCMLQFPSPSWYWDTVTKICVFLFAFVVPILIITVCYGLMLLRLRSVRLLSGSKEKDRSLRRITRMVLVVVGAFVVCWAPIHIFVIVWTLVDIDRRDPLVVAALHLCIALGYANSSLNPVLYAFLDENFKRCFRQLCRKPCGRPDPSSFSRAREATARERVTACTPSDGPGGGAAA
T2 sequence (P35372 whole entry): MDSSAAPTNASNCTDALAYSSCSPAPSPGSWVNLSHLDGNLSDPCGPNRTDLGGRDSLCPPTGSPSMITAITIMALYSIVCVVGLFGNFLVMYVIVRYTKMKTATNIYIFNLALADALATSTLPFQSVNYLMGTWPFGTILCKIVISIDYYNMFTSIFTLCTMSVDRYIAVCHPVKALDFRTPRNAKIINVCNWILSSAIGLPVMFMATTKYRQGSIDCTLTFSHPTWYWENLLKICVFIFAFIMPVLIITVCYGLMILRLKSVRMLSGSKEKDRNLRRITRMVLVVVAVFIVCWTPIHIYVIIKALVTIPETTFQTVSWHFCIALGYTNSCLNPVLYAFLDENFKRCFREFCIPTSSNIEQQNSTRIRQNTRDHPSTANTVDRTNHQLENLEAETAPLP
T3 sequence (P35372 whole entry, looked up): as the sequence (P35372 whole entry) above
T3 sequence (P41143 whole entry, looked up): as the sequence (P41143 whole entry) above
Sequence of Kappa-type opioid receptor (Homo sapiens) (P41145 whole entry): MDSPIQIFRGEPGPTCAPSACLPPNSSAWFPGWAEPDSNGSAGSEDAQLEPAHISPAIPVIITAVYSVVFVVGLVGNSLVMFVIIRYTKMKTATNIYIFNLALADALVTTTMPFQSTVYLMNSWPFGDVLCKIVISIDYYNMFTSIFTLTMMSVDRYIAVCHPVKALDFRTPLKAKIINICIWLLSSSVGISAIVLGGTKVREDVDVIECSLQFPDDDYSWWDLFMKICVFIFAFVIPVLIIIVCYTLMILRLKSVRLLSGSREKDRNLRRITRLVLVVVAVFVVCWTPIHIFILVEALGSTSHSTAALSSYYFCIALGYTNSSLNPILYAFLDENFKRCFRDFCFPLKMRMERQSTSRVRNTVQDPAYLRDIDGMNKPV

| Compound | IC50 ([1]; cho) [nM] | Ki (Mu-type opioid receptor [2]; cho) [nM] | Ki ([3]; cho) [nM] | IC50 (Mu-type opioid receptor [4]; cho) [nM] | Ratio IC50 (Homo sapiens [5]) | Imax [6] [%] | KiH [7] [nM] | Imax [8] [%] | IC50H [9] [nM] | Ratio Ki (Homo sapiens [10]) | other results |
| --- | --- | --- | --- | --- | --- | --- | --- | --- | --- | --- | --- |
| N[C@@H](Cc1ccc(O)cc1)C(=O)N1Cc2ccccc2C[C@H]1C(=O)NCC(=O)NCC(=O)N[C@@H](CCCCNC(=O)CNC(=O)[C@@H](Cc1cccc2ccccc12)NC(=O)[C@H](Cc1ccccc1)NC(=O)[C@@H]1CCCN1C(=O)[C@@H](N)Cc1ccc(O)cc1)C(=O)O | 58 | > 1000 | 270 | > 1000 | – | – | – | – | – | – | – |
| NCCCC[C@H](NC(=O)CCCNC(=O)CNC(=O)[C@@H]1Cc2ccccc2CN1C(=O)[C@@H](N)Cc1ccc(O)cc1)C(=O)O | – | – | 250 | – | – | – | – | – | – | – | – |
| N[C@@H](Cc1ccc(O)cc1)C(=O)N1Cc2ccccc2C[C@H]1C(=O)NCC(=O)NCCC(=O)NCCCCCC(=O)N[C@@H](CCCCNC(=O)CCCCCNC(=O)CNC(=O)[C@@H](Cc1cccc2ccccc12)NC(=O)[C@H](Cc1ccccc1)NC(=O)[C@@H]1CCCN1C(=O)[C@@H](N)Cc1ccc(O)cc1)C(=O)O | 100 | > 1000 | 290 | > 1000 | – | – | – | – | – | – | – |
| N[C@@H](Cc1ccc(O)cc1)C(=O)N1Cc2ccccc2C[C@@H]1C(=O)NCC(=O)NCCCCC(=O)N[C@H](CCCCNC(=O)CNC(=O)[C@@H](Cc1cccc2ccccc12)NC(=O)[C@H](Cc1ccccc1)NC(=O)[C@@H]1CCCN1C(=O)[C@@H](N)Cc1ccc(O)cc1)C(=O)O | – | – | – | – | 28 | 39 | 2 | 12 | 2.1 | 58 | – |
| NC(=O)[C@@H](Cc1ccc2ccccc2c1)NC(=O)[C@H](Cc1ccccc1)NC(=O)[C@@H]1CCCN1C(=O)[C@@H](N)Cc1ccc(O)cc1 (H-YPF[d2Nal]-NH2) | – | – | – | – | – | – | – | – | > 1000 | – | Imax [11]: 0.43%; Ki (Mu-type opioid receptor [2]): > 1000 nM; inhibition [12]: inactive; IC50 (Mu-type opioid receptor [4]): > 1000 nM; IC50 [13]: >= 3333 nM |
| N[C@@H](Cc1ccc(O)cc1)C(=O)N1Cc2ccccc2C[C@H]1C(=O)NCC(=O)NCCCC(=O)N[C@@H](CCCCNC(=O)CCNC(=O)CNC(=O)[C@@H](Cc1cccc2ccccc12)NC(=O)[C@H](Cc1ccccc1)NC(=O)[C@@H]1CCCN1C(=O)[C@@H](N)Cc1ccc(O)cc1)C(=O)O | 68 | > 1000 | 98 | > 1000 | – | – | – | – | – | – | – |
| N[C@@H](Cc1ccc(O)cc1)C(=O)N1Cc2ccccc2C[C@@H]1C(=O)NCC(=O)NCCCC(=O)N[C@H](CCCCNC(=O)CCNC(=O)CNC(=O)[C@@H](Cc1cccc2ccccc12)NC(=O)[C@H](Cc1ccccc1)NC(=O)[C@@H]1CCCN1C(=O)[C@@H](N)Cc1ccc(O)cc1)C(=O)O | – | – | – | – | 43 | 43 | 1.3 | 9 | 1.6 | 78 | – |
| N[C@@H](Cc1ccc(O)cc1)C(=O)N1Cc2ccccc2CC1C(=O)O (stereo partly specified) (H-Tyr-[ξTic]-OH) | – | – | – | – | – | 44 | – | – | 250 | – | IC50 [1]: 100 nM; inhibition [12]: inactive; Ki [3]: 230 nM; IC50 [13]: 36.9 nM; Activity (Mus musculus): inactive |
| N[C@@H](Cc1ccc(O)cc1)C(=O)N1Cc2ccccc2C[C@H]1C(=O)NCC(=O)NCC(=O)NCCCCCC(=O)NCCC(=O)N[C@@H](CCCCNC(=O)CCNC(=O)CCCCCNC(=O)CCNC(=O)CNC(=O)[C@@H](Cc1cccc2ccccc12)NC(=O)[C@H](Cc1ccccc1)NC(=O)[C@@H]1CCCN1C(=O)[C@@H](N)Cc1ccc(O)cc1)C(=O)O | 94 | > 1000 | 230 | > 1000 | – | – | – | – | – | – | – |
| NCCCC[C@@H](NC(=O)CCCNC(=O)CNC(=O)[C@H]1Cc2ccccc2CN1C(=O)[C@@H](N)Cc1ccc(O)cc1)C(=O)O | – | – | – | – | – | 28 | – | – | 170 | – | – |
| N[C@@H](Cc1ccc(O)cc1)C(=O)N1Cc2ccccc2C[C@@H]1C(=O)NCC(=O)NCCC(=O)NCCCCCC(=O)N[C@H](CCCCNC(=O)CCCCCNC(=O)CNC(=O)[C@@H](Cc1cccc2ccccc12)NC(=O)[C@H](Cc1ccccc1)NC(=O)[C@@H]1CCCN1C(=O)[C@@H](N)Cc1ccc(O)cc1)C(=O)O | – | – | – | – | 5 | 41 | 8.1 | 15 | 20 | 35 | – |
| N[C@@H](Cc1ccc(O)cc1)C(=O)N1Cc2ccccc2C[C@@H]1C(=O)NCC(=O)NCC(=O)N[C@H](CCCCNC(=O)CNC(=O)[C@@H](Cc1cccc2ccccc12)NC(=O)[C@H](Cc1ccccc1)NC(=O)[C@@H]1CCCN1C(=O)[C@@H](N)Cc1ccc(O)cc1)C(=O)O | – | – | – | – | 17 | 43 | 2.5 | 12 | 3.4 | 110 | – |
| N[C@@H](Cc1ccc(O)cc1)C(=O)N1Cc2ccccc2C[C@@H]1C(=O)NCC(=O)NCC(=O)NCCCCCC(=O)NCCC(=O)N[C@H](CCCCNC(=O)CCNC(=O)CCCCCNC(=O)CCNC(=O)CNC(=O)[C@@H](Cc1cccc2ccccc12)NC(=O)[C@H](Cc1ccccc1)NC(=O)[C@@H]1CCCN1C(=O)[C@@H](N)Cc1ccc(O)cc1)C(=O)O | – | – | – | – | 2 | 37 | 16 | 12 | 48 | 15 | – |
| N[C@@H](Cc1ccc(O)cc1)C(=O)N1Cc2ccccc2C[C@H]1C(=O)NCC(=O)NCCCCC(=O)N[C@@H](CCCCNC(=O)CNC(=O)[C@@H](Cc1cccc2ccccc12)NC(=O)[C@H](Cc1ccccc1)NC(=O)[C@@H]1CCCN1C(=O)[C@@H](N)Cc1ccc(O)cc1)C(=O)O | 58 | > 1000 | 120 | > 1000 | – | – | – | – | – | – | – |
